What all share (format): cell-based
A short description of data set [1]: Inhibition of TNF-alpha stimulated NF-kappaB (unknown origin) expressed in mouse NIH/3T3 cells after 6 hrs by luciferase reporter gene assay. To be noted: NIH3T3, 6 h. The essentials:
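NIH-3T3-KBF-Luc mouse fibroblasts given TNFα (20 ng/mL) with or without compounds for 6 h. Cells washed, lysed in Tris-phosphate pH 7.8 buffer, and luciferase read on the supernatant. Inhibition expressed as percent of TNFα-induced NF-κB activity (100%). Mean of at least five independent experiments.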
A general note: A reporter such as luciferase makes a cellular process visible.

Data set [2] deals with T1, Nuclear factor erythroid 2-related factor 2 (Homo sapiens) (UniProt Q16236).
T1 sequence (whole entry): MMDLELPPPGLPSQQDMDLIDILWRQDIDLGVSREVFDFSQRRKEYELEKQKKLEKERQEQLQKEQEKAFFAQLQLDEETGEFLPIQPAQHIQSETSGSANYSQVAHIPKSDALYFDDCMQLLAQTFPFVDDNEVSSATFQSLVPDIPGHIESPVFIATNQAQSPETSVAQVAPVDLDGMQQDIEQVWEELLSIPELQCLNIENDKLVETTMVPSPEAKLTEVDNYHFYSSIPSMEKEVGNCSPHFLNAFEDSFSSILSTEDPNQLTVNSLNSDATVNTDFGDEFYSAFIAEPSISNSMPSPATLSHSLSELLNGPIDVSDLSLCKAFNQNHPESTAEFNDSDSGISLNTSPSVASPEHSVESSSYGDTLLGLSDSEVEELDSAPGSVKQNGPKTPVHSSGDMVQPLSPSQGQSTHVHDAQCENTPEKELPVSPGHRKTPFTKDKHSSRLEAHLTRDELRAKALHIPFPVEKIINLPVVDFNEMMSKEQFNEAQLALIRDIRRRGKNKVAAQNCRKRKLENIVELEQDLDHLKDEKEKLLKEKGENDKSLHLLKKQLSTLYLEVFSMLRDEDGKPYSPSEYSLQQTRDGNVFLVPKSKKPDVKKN
Nature of the data set: Activation of Nrf2 (unknown origin) expressed in human HaCaT-ARE-luc cells after 6 hrs by luciferase reporter gene assay relative to control tertbutylhydroquinone.

The target of data set [3] is T2, Nuclear factor erythroid 2-related factor 2 (Homo sapiens, UniProt Q16236).
T2 sequence (Q16236 whole entry): T1 sequence (whole entry)
Nature of the data set: Activation of Nrf2 (unknown origin) expressed in human HaCaT-ARE-luc cells after 6 hrs by luciferase reporter gene assay. The essentials:
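HaCaT-ARE-Luc keratinocytes in DMEM with 10% FBS, 37 °C, 5% CO2, exposed to compounds for 6 h. Cells then washed with PBS and lysed (Tris-phosphate pH 7.8, MgCl2, DTT, Triton X-100, glycerol, 15 min RT). Luciferase RLU read on the supernatant and EC50 derived. Mean of at least five independent experiments.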

In another data set the test system is HeLa. The experiment in a line: Cytotoxicity against human HeLa cells harboring pSTAT3-Luc assessed as reduction in cell viability at >5 to 10 uM.
The test system of another data set is HaCaT. The experiment in a line: Cytotoxicity against human HaCaT cells harboring pARE-Luc assessed as reduction in cell viability at >5 to 10 uM.
For data set [4], the target named is Signal transducer and activator of transcription 3 (Homo sapiens, UniProt P40763). The experiment in a line: Inhibition of IFN-gamma stimulated STAT3 (unknown origin) expressed in human HeLa cells after 6 hrs by luciferase reporter gene assay. The essentials: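 HeLa-STAT3-Luc cells stimulated with γIFN (20 IU/mL) with or without compounds for 6 h. PBS-washed cells lysed 15 min at room temperature and luciferase RLU measured. Values expressed as percent inhibition of IFN-γ-induced activity (taken as 100%). Mean of at least five independent experiments.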
Signal transducer and activator of transcription 3, sequence (P40763 whole entry): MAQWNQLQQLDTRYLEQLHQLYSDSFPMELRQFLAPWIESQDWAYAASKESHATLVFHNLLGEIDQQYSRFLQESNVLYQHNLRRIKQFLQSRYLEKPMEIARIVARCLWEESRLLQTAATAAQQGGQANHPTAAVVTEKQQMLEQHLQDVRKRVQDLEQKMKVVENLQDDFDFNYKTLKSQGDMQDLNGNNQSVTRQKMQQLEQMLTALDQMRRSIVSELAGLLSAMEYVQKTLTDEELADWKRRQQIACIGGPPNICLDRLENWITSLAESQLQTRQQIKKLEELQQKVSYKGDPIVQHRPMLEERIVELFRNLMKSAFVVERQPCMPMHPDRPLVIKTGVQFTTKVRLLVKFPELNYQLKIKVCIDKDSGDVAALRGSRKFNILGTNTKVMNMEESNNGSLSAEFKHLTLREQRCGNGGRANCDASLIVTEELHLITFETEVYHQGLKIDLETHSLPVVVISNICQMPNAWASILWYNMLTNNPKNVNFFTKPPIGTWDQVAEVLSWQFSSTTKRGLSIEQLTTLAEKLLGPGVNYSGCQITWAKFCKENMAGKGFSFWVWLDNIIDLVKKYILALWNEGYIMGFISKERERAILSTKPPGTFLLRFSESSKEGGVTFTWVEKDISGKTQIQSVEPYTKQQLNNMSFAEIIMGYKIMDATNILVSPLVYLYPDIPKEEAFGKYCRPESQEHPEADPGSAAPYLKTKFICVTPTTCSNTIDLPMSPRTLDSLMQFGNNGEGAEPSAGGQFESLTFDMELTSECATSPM

In data set [1], `CC1(C)CC[C@]2(C(=O)O)CC[C@]3(C)C(=CC[C@@H]4[C@@]5(C)CC[C@H](O)C(C)(C)[C@@H]5CC[C@]43C)[C@@H]2C1` [OLEANOLIC_ACID] returned an IC50 greater than 50 µM.

In the case of `COC(=O)[C@]12CCC(C)(C)C[C@H]1C1=CC[C@@H]3[C@@]4(C)C=C(Br)C(=O)C(C)(C)[C@@H]4CC[C@@]3(C)[C@]1(C)CC2`, the half-inhibitory concentration (IC50) in data set [1] was greater than 25 µM.

In data set [1], `CCOC(=O)/C=C/C1=C[C@]2(C)[C@H]3CC=C4[C@@H]5CC(C)(C)CC[C@]5(C(=O)OC)CC[C@@]4(C)[C@]3(C)CC[C@H]2C(C)(C)C1=O` yielded an IC50 greater than 25 µM.

For the molecule `COC(=O)[C@]12CCC(C)(C)C[C@H]1C1=CC[C@@H]3[C@@]4(C)C=C(c5ccc(C#N)cc5)C(=O)C(C)(C)[C@@H]4CC[C@@]3(C)[C@]1(C)CC2`, the IC50 in data set [1] is greater than 25 µM.

As for `COC(=O)[C@]12CCC(C)(C)C[C@H]1C1=CC[C@@H]3[C@@]4(C)C=C(c5ccccc5)C(=O)C(C)(C)[C@@H]4CC[C@@]3(C)[C@]1(C)CC2`, in data set [1], the 50% inhibitory concentration (IC50) is greater than 25 µM.

As for `COC(=O)[C@]12CCC(C)(C)C[C@H]1C1=CC[C@@H]3[C@@]4(C)C=C(I)C(=O)C(C)(C)[C@@H]4CC[C@@]3(C)[C@]1(C)CC2`, the IC50 in data set [1] is greater than 25 µM.

Molecule `COC(=O)[C@]12CCC(C)(C)C[C@H]1C1=CC[C@@H]3[C@@]4(C)C=C(c5ccc(OC)cc5)C(=O)C(C)(C)[C@@H]4CC[C@@]3(C)[C@]1(C)CC2` yielded a concentration for half-maximal inhibition (IC50) in data set [1] greater than 25 µM.

On to `COC(=O)[C@]12CCC(C)(C)C[C@H]1C1=CC[C@@H]3[C@@]4(C)C=CC(=O)C(C)(C)[C@@H]4CC[C@@]3(C)[C@]1(C)CC2`, for which, in data set [1], the IC50 was greater than 25 µM.

`COC(=O)[C@]12CCC(C)(C)C[C@H]1C1=CC[C@@H]3[C@@]4(C)C=C(C#Cc5ccccc5)C(=O)C(C)(C)[C@@H]4CC[C@@]3(C)[C@]1(C)CC2` yielded an IC50 in data set [1] greater than 25 µM.

In the case of `COC(=O)[C@]12CCC(C)(C)C[C@H]1C1=CC[C@@H]3[C@@]4(C)C=C(OC(C)=O)C(=O)C(C)(C)[C@@H]4CC[C@@]3(C)[C@]1(C)CC2`, the IC50 in data set [1] is greater than 25 µM.

In data set [1], `COC(=O)[C@]12CCC(C)(C)C[C@H]1C1=CC[C@@H]3[C@@]4(C)Cc5cnoc5C(C)(C)[C@@H]4CC[C@@]3(C)[C@]1(C)CC2` came in with an IC50 greater than 25 µM.

Molecule `COC(=O)[C@]12CCC(C)(C)C[C@H]1C1=CC[C@@H]3[C@@]4(C)CCC(=O)C(C)(C)[C@@H]4CC[C@@]3(C)[C@]1(C)CC2` yielded an IC50 in data set [1] greater than 25 µM.

In data set [1], `COC(=O)[C@]12CCC(C)(C)C[C@H]1C1=CC[C@@H]3[C@@]4(C)C=C(C(=O)O)C(=O)C(C)(C)[C@@H]4CC[C@@]3(C)[C@]1(C)CC2` gave a 50% inhibitory concentration (IC50) greater than 25 µM. The Ratio in data set [2] amounted to 0.41.

For `COC(=O)[C@]12CCC(C)(C)C[C@H]1C1=CC[C@@H]3[C@@]4(C)C=C(C=O)C(=O)C(C)(C)[C@@H]4CC[C@@]3(C)[C@]1(C)CC2`, the IC50 in data set [1] was 7.69 µM; in data set [4], “Nd(Toxic)”. Also, the EC50 result in data set [3] is reported as “Nd(Toxic)”. The Activity entry in the data set on HeLa and in the data set on HaCaT was “Toxic” each time.

As for `COC(=O)[C@]12CCC(C)(C)C[C@H]1C1=CC[C@@H]3[C@@]4(C)CC(C=O)=C(O)C(C)(C)[C@@H]4CC[C@@]3(C)[C@]1(C)CC2`, the IC50 in data set [1] was greater than 25 µM.

For `COC(=O)[C@]12CCC(C)(C)C[C@H]1[C@H]1C(=O)C=C3[C@@]4(C)C=C(C#N)C(=O)C(C)(C)[C@@H]4CC[C@@]3(C)[C@]1(C)CC2` [BARDOXOLONE METHYL], the IC50 in data set [1] fell in the range of 1.2 to 2.38 µM. In data set [2], the Ratio worked out at 40.9.

Molecule `COC(=O)[C@]12CCC(C)(C)C[C@H]1C1=CC[C@@H]3[C@@]4(C)CC(C#N)=C(O)C(C)(C)[C@@H]4CC[C@@]3(C)[C@]1(C)CC2` came in with an IC50 in data set [1] greater than 25 µM.

With `COC(=O)[C@]12CCC(C)(C)C[C@H]1C1=CC[C@@H]3[C@@]4(C)C=C(C#N)C(=O)C(C)(C)[C@@H]4CC[C@@]3(C)[C@]1(C)CC2`, it took 15.3 µM to reach half-maximal inhibition in data set [1] (IC50). Further, the Ratio in data set [2] came to 1.69.

In the case of `COC(=O)C1=C[C@]2(C)[C@H]3CC=C4[C@@H]5CC(C)(C)CC[C@]5(C(=O)OC)CC[C@@]4(C)[C@]3(C)CC[C@H]2C(C)(C)C1=O`, the IC50 in data set [1] was greater than 25 µM.

As a reminder, the IC50 is the concentration at which inhibition is half-maximal. Read a low IC50 as inhibition by little substance.

For the origin of these results see ChEMBL document CHEMBL4190292, “Electrophilic Triterpenoid Enones: A Comparative Thiol-Trapping and Bioactivity Study” (J Nat Prod, 2017).
